Assay [1] addresses T1, Muscarinic acetylcholine receptor M1 (Homo sapiens) (UniProt P11229).
T1 sequence (whole entry): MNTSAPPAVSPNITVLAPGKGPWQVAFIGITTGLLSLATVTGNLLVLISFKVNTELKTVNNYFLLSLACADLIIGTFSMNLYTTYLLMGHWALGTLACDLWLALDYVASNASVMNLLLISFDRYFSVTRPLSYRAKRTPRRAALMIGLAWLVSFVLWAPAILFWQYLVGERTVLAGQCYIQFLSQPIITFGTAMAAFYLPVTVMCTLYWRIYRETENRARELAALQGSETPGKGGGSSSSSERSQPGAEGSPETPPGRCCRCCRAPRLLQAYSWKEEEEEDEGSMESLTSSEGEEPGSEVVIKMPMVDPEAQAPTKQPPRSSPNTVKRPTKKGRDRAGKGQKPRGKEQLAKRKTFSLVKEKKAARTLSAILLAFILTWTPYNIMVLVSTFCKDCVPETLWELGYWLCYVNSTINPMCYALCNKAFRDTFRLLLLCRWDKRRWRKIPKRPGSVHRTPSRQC
Kind of assay: Displacement of radioligand from muscarinic M1 receptor assessed as 50% receptor inhibition at 10^-5 M. A digest of the protocol: (§1)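 Part of a contracted (NovaScreen) panel of 64 radioligand/enzyme assays, with the test compound run at 10⁻⁵ M and 10⁻⁷ M. Each assay was scored by whether radioligand displacement exceeded 50% at each concentration.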

Assay [2] is described as follows: Displacement of radioligand from adrenergic alpha2 receptor assessed as 50% receptor inhibition at 10^-5 M. A digest of the protocol: as §1
Assay [3] in a line: Displacement of radioligand from BZT-sensitive L-type calcium channel assessed as 50% receptor inhibition at 10^-5 M. A digest of the protocol: as §1
For assay [4], the target named is 5-hydroxytryptamine receptor 2A (Homo sapiens, UniProt P28223). Kind of assay: Displacement of […] from human 5HT2A receptor expressed in HEK cells. It is filed as cell-based, HEK293. On the technique in general: Displacement assays read how much labelled ligand stays bound in the presence of the test substance.
5-hydroxytryptamine receptor 2A, sequence (P28223 whole entry): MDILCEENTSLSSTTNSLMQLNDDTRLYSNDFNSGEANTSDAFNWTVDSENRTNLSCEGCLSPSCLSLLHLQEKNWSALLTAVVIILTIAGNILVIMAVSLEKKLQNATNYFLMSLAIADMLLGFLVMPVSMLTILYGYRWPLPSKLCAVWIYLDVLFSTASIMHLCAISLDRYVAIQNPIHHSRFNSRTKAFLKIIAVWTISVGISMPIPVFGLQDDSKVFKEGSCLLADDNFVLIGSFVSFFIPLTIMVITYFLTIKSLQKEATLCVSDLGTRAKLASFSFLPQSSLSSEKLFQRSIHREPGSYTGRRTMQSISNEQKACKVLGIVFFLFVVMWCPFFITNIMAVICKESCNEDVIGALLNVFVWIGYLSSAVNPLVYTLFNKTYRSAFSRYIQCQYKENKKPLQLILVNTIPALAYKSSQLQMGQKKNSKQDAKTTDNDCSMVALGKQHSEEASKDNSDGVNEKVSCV
The target in assay [5] is Sodium-dependent dopamine transporter (Homo sapiens, UniProt Q01959). Kind of assay: Displacement of [125I]RTI-55 from human DAT expressed in HEK293 cells. It is filed as cell-based. The essentials:
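Nonspecific binding was defined with 5 μM mazindol. Ki was determined under standard conditions and reported as mean ± SEM of replicate assays. A value >10000 nM means less than 30% radioligand displacement at that concentration.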

A short description of assay [6]: Displacement of radioligand from adrenergic alpha2 receptor assessed as 50% receptor inhibition at 10^-7 M. The essentials:
as §1

A short description of assay [7]: Displacement of radioligand from dopamine D4.2 receptor assessed as 50% receptor inhibition at 10^-7 M. The essentials: as §1
The target of assay [8] is Cannabinoid receptor 1 (Homo sapiens) (UniProt P21554). In words: Displacement of radioligand from cannabinoid CB1 receptor assessed as 50% receptor inhibition at 10^-7 M. A digest of the protocol: as §1
Cannabinoid receptor 1 (Homo sapiens), sequence (P21554 whole entry): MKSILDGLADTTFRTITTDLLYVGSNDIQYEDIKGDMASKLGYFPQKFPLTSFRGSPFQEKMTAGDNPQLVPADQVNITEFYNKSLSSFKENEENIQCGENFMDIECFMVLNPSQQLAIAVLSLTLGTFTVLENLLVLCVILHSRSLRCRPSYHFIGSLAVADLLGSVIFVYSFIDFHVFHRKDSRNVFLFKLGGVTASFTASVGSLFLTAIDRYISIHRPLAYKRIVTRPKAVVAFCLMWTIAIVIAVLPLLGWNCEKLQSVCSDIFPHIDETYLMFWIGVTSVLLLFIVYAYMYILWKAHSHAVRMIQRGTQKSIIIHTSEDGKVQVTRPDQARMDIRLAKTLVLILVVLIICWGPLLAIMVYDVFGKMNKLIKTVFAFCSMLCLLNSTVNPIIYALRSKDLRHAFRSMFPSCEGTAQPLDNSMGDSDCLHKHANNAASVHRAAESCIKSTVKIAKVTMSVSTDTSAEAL
Assay [9] concerns the target Mu-type opioid receptor (Homo sapiens) (UniProt P35372). Kind of assay: Displacement of radioligand from opioid mu receptor assessed as 50% receptor inhibition at 10^-7 M. A digest of the protocol: as §1
Assay [10] deals with T2, 5-hydroxytryptamine receptor 1A (Homo sapiens, UniProt P08908).
T2 sequence (P08908 whole entry): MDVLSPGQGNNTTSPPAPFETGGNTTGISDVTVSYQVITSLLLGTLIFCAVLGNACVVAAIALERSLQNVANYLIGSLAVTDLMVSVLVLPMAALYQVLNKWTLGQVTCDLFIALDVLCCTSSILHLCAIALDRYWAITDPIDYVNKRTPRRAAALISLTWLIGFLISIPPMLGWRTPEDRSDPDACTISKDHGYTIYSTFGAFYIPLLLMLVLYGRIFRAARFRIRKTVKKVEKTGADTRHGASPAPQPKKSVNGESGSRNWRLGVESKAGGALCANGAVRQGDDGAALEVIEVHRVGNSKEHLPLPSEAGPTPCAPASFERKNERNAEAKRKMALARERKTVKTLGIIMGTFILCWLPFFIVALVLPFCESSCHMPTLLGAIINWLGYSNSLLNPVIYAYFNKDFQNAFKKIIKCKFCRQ
Kind of assay: Displacement of [3H]8-OH-DPAT from human 5HT1A receptor expressed in HEK cells. In kind it is cell-based, HEK293. The essentials: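 Assay used HEK-h5-HT1A cells with 0.5 nM [3H]8-OH-DPAT, and nonspecific binding defined by 1 μM dihydroergotamine. Ki came from standard competition conditions, as mean ± SEM of replicate assays.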

In assay [11] the target is T3, Substance-K receptor (Homo sapiens) (UniProt P21452).
T3 sequence (whole entry): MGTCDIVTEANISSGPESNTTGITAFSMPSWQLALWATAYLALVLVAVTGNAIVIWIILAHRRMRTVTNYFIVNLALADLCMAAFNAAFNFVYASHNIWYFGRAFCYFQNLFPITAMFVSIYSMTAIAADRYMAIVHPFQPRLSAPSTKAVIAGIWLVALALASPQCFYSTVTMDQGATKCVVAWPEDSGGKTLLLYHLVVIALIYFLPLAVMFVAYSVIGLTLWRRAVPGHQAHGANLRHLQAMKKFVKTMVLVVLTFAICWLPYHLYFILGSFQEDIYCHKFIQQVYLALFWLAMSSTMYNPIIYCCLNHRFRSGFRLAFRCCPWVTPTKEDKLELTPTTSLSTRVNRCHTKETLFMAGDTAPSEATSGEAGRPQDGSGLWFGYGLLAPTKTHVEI
In words: Displacement of radioligand from neurokinin NK2 receptor assessed as 50% receptor inhibition at 10^-7 M. The essentials: as §1

Assay [12] deals with D(2) dopamine receptor (Homo sapiens, UniProt P14416). Kind of assay: Displacement of [3H]YM-09151-2 from human D2 receptor expressed in CHO cells. In kind it is cell-based. A digest of the protocol:
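CHOp-D2 or CHOp-D3 cells were labelled with 0.2–0.5 nM [3H]YM-09151-2, and nonspecific binding was set with 1 μM chlorpromazine. Ki was from standard competition conditions, as mean ± SEM of replicate assays.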

Assay [13] concerns the target Cannabinoid receptor 1 (Homo sapiens) (UniProt P21554). Kind of assay: Displacement of radioligand from cannabinoid CB1 receptor assessed as 50% receptor inhibition at 10^-5 M. The essentials: as §1
Assay [14] concerns the target T4, Glycine receptor subunit alpha-1 (Homo sapiens) (UniProt P23415).
T4 sequence (whole entry): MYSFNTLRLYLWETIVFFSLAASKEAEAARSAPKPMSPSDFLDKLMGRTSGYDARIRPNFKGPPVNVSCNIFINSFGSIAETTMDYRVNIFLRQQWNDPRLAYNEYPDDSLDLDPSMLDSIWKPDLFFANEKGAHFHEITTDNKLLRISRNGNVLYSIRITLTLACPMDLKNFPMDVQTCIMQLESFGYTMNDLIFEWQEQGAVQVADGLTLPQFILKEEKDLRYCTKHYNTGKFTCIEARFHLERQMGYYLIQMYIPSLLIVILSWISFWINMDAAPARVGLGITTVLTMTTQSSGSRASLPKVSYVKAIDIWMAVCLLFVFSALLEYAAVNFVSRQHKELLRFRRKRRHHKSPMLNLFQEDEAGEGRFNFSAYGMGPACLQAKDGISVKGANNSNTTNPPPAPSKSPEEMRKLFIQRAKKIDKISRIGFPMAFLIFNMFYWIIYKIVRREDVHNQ
Kind of assay: Displacement of radioligand from strychnine sensitive glycine receptor assessed as 50% receptor inhibition at 10^-7 M. A digest of the protocol:
as §1

Assay [15] in a line: Displacement of radioligand from muscarinic receptor assessed as 50% receptor inhibition at 10^-5 M. A digest of the protocol:
as §1

Assay [16] has as its target Histamine H1 receptor (Homo sapiens) (UniProt P35367). In words: Displacement of radioligand from histamine H1 receptor assessed as 50% receptor inhibition at 10^-5 M. The essentials:
as §1

SMILES strings stand for the structures. Calls of active or inactive are those of the source. The calls are words filed in the database; no cut-off is given here.

The values that follow come from ChEMBL document CHEMBL1828538, “Synthesis and pharmacological evaluation of indole-based sigma receptor ligands” (Eur J Med Chem, 2011).

D(2) dopamine receptor, sequence (P14416 whole entry): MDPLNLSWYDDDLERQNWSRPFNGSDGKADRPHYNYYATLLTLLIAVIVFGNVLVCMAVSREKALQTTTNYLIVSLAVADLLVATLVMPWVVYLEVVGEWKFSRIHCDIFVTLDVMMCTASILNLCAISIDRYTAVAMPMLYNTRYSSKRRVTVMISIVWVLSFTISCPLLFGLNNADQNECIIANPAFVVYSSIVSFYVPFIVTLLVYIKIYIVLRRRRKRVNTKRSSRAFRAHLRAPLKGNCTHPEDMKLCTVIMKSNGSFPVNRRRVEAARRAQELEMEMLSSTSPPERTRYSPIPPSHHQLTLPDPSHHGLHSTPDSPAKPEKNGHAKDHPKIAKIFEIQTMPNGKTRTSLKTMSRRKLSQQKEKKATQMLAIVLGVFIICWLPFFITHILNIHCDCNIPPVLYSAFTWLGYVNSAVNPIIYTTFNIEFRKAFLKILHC
Sodium-dependent dopamine transporter, sequence (Q01959 whole entry): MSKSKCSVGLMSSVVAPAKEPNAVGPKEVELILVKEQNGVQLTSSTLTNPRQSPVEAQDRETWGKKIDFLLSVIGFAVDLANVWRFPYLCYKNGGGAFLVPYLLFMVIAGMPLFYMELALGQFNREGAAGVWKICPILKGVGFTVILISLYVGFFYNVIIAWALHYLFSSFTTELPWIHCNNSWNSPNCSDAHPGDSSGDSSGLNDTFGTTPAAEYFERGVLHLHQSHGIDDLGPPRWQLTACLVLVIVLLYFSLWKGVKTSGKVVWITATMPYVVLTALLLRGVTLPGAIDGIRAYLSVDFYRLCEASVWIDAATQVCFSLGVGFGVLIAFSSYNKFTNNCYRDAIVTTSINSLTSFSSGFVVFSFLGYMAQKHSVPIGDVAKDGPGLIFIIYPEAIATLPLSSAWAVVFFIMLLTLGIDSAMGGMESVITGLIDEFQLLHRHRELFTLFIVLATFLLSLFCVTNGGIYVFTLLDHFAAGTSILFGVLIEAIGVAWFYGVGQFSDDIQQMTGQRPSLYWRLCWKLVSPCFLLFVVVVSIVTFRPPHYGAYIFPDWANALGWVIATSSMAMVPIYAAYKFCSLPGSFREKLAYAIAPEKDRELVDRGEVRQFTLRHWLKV
Histamine H1 receptor (Homo sapiens), sequence (P35367 whole entry): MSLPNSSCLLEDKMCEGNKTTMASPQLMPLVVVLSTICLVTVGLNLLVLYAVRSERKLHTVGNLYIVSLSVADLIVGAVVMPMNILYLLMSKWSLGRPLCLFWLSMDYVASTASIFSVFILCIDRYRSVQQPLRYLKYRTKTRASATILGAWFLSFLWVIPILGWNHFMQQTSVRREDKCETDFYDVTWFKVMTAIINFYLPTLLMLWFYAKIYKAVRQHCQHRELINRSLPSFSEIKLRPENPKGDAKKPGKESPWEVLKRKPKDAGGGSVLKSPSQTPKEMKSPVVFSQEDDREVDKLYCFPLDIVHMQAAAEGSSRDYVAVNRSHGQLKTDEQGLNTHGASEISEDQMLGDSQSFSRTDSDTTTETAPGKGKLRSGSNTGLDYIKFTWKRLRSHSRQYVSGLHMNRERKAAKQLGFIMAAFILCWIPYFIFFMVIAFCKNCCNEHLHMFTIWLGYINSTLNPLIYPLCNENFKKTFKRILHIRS
Mu-type opioid receptor (Homo sapiens), sequence (P35372 whole entry): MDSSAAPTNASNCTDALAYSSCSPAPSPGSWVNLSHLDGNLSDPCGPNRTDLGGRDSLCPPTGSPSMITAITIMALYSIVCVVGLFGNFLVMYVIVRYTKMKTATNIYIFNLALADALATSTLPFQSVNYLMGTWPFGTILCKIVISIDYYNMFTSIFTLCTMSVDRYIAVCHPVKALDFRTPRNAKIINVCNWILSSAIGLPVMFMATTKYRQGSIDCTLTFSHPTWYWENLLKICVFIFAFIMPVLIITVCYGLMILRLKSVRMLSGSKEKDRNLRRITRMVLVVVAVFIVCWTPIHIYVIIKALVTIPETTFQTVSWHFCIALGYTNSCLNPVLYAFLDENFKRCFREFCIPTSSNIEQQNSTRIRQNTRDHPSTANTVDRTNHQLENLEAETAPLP

In general, Ki refers to a measure of affinity in units of concentration, obtained from inhibition or displacement. Low readings indicate a stronger hold on the target, high ones a looser hold on the target. On to `COc1cc2c(cc1OC)CN(CCCCn1cc(-c3ccc(F)cc3)c3ccccc31)CC2`, for which the inhibition result in [1], in [2], in assay [3], in assay [13], in assay [14] and in [15] was “Active” throughout. The inhibition entry in [16] is “Active”. Further, the Ki was 1270 nM in assay [4], 5000 nM in assay [5], 1510 nM in assay [10] and 870 nM in assay [12]. For the same compound, the inhibition result in [6], in [7], in assay [8], in assay [9] and in assay [11] was “inactive” in each case.
